Experimental data as given in ChEMBL document CHEMBL1121744, “Synthesis and antihypertensive activity of a series of 8-substituted 1-oxa-3,8-diazaspiro[4.5]decan-2-ones” (J Med Chem, 1981).
Several values for one entry are separate records, joined by “and”; a condition that tells them apart may be missing. Equal entries are not always repeated. Activity calls are given as the source filed them. No cut-off for these calls is given here.

Columns and labels:
Canis familiaris [1] = assay: (§1) Percent inhibition of the pressor responses to 1 ug/kg iv Epinephrine in pentobarbital-anesthetized dogs for a dose of 10 mg/kg; format: functional; details: Canis lupus familiaris
How it was run: (§2)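 Dogs anesthetized with sodium pentobarbital 35 mg/kg iv; femoral artery cannulated for blood pressure, femoral vein for dosing. Epinephrine 1 μg/kg iv given at about 10-min intervals before and after increasing test doses. Test doses given iv at 90-min intervals. Result is per cent inhibition of the pressor response.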

Canis familiaris [2] = assay: Percent inhibition of the pressor responses to 1 ug/kg iv Epinephrine in pentobarbital-anesthetized dogs for a dose of 1 mg/kg; format: functional; details: Canis lupus familiaris
How it was run: (§3)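 Pentobarbital-anesthetized dogs (35 mg/kg iv) with femoral arterial pressure recording. Epinephrine (1 μg/kg), norepinephrine (0.75 μg/kg) and phenylephrine (7.5 μg/kg) iv challenges were given about every 10 min before and after rising iv test doses, which were spaced 90 min apart. Value is % inhibition of the pressor response.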

Canis familiaris [3] = assay: Percent inhibition of the pressor responses to 0.75 ug/kg iv norepinephrine in pentobarbital-anesthetized dogs for a dose of 1 mg/kg; format: functional; details: Canis lupus familiaris; how it was run: as §3
Canis familiaris [4] = assay: Percent inhibition of the pressor responses to 7.5 ug/kg iv phenylephrine in pentobarbital-anesthetized dogs for a dose of 1 mg/kg; format: functional; details: Canis lupus familiaris; how it was run: as §3
Canis familiaris [5] = assay: (§4) Percent inhibition of the pressor responses to 1 ug/kg iv Epinephrine in pentobarbital-anesthetized dogs for a dose of 0.1 mg/kg; format: functional; details: Canis lupus familiaris; how it was run: as §2
Canis familiaris [6] = assay: Change in mean arterial pressure in anesthetized dogs for a dose of 0.1 mg/kg; format: functional, Canis lupus familiaris, Artery
How it was run: (§5)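 Dogs anesthetized with sodium pentobarbital (35 mg/kg iv), femoral artery cannulated for pressure, ECG-triggered heart rate, femoral vein for dosing. Rising iv doses were given 90 min apart, and each dose is the full dose, not cumulative. Value is the maximal mean arterial pressure change 10–15 min after each dose, two dogs per compound, ±3 mmHg. Saline served as control.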

Canis familiaris [7] = assay: Percent inhibition of the pressor responses to 0.75 ug/kg iv norepinephrine in pentobarbital-anesthetized dogs for a dose of 10 mg/kg; format: functional; details: Canis lupus familiaris; how it was run: as §3
Rattus norvegicus [8] = assay: Percentage fall in systolic blood pressure in spontaneously hypertensive rats after 3 h following 50 mg/kg p.o.; format: functional, Artery; details: route oral
How it was run: (§6)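 Male Okamoto-Aoki SHR, trained, in groups of four matched for mean systolic pressure; one group per run received water vehicle. Oral dosing in water (0.1 mL per 10 g) on two consecutive mornings. After the day-2 dose, rats were restrained at 30.0 ± 1.0 °C. Systolic pressure was read by tail cuff (inflated to 300 mmHg, first pulse) at 1–4 h. % fall is versus the untreated control group, by 1-tail t test (p ≤ 0.05).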

Canis familiaris [9] = assay: Change in mean arterial pressure in anesthetized dogs for a dose of 10 mg/kg; format: functional, Canis lupus familiaris, Artery; how it was run: as §5
Canis familiaris [10] = assay: Percent inhibition of the pressor responses to 0.75 ug/kg iv norepinephrine in pentobarbital-anesthetized dogs for a dose of 5.0 mg/kg; format: functional; details: Canis lupus familiaris; how it was run: as §3
Canis familiaris [11] = assay: Percent inhibition of the pressor responses to 7.5 ug/kg iv phenylephrine in pentobarbital-anesthetized dogs for a dose of 10 mg/kg; format: functional; details: Canis lupus familiaris; how it was run: as §3
[12] = (§7) Distribution coefficient between 1-Octanol and phosphate buffer at pH7.4; format: physicochemical; details: 1-octanol/phosphate buffer, pH 7.4
Rattus norvegicus [13] = assay: Percentage fall in systolic blood pressure in spontaneously hypertensive rats after 2 hr following 50 mg/kg p.o.; format: functional, Artery; details: route oral; how it was run: as §6
Canis familiaris [14] = assay: Percent inhibition of the pressor responses to 7.5 ug/kg iv phenylephrine in pentobarbital-anesthetized dogs for a dose of 0.1 mg/kg; format: functional; details: Canis lupus familiaris; how it was run: as §3
Rattus norvegicus [15] = assay: Antihypertensive activity as percentage fall in systolic blood pressure in spontaneously hypertensive rats after a period of 1 hr for a dose of 50 mg/kg; format: functional, Artery; how it was run: as §6
Canis familiaris [16] = assay: Change in mean arterial pressure in anesthetized dogs for a dose of 1 mg/kg; format: functional, Canis lupus familiaris, Artery; how it was run: as §5
Rattus norvegicus [17] = assay: Antihypertensive activity as percentage fall in systolic blood pressure in spontaneously hypertensive rats after a period of 4 hr for a dose of 50 mg/kg po; format: functional, Artery; how it was run: as §6
Rattus norvegicus [18] = assay: Antihypertensive activity as percentage fall in systolic blood pressure in spontaneously hypertensive rats after a period of 4 hr for a dose of 25 mg/kg po.; NS=Not significant; format: functional, organism-based; design: dose 25 mg/kg; details: Artery; how it was run: as §6
Rattus norvegicus [19] = assay: Antihypertensive activity as percentage fall in systolic blood pressure in spontaneously hypertensive rats after a period of 3 hr for a dose of 25 mg/kg po.; NS=Not significant; format: functional, organism-based; design: dose 25 mg/kg; details: Artery; how it was run: as §6
Rattus norvegicus [20] = assay: Antihypertensive activity as percentage fall in systolic blood pressure in spontaneously hypertensive rats after a period of 2 hr for a dose of 50 mg/kg; format: functional, organism-based; design: dose 50 mg/kg; details: Artery; how it was run: as §6
Rattus norvegicus [21] = assay: Antihypertensive activity as percentage fall in systolic blood pressure in spontaneously hypertensive rats after a period of 2 hr for a dose of 25 mg/kg po.; NS=Not significant; format: functional, organism-based; design: dose 25 mg/kg; details: Artery; how it was run: as §6
[22] = as §7; format: physicochemical; details: 1-octanol/phosphate buffer, pH 7.4; remark: listed apart in the source
How it was run: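 Octanol/buffer distribution measured at pH 7.4 in phosphate with sodium chloride. Either HPLC (0.004 M) or shake flask.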

Rattus norvegicus [23] = assay: The antihypertensive activity as percentage fall in systolic blood pressure in spontaneously hypertensive rats after a period of 1 hr for a dose of 50 mg/kg po
Rattus norvegicus [24] = assay: The antihypertensive activity as percentage fall in systolic blood pressure in spontaneously hypertensive rats after a period of 2 hr for a dose of 75 mg/kg po; NS=Not significant; format: functional, organism-based; design: dose 75 mg/kg; details: Artery
How it was run: (§8)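 Male Okamoto-Aoki SHR, trained, in groups of four matched for systolic pressure, with a concurrent vehicle control group. Oral dosing on two consecutive mornings, in water as solution or suspension at 0.1 mL/10 g. On day 2 rats were restrained at 30.0 ± 1.0 °C. Tail-cuff systolic pressure, four traces per rat, read at each hour. Per cent fall versus control; 1-tail t test, p ≤ 0.05.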

Rattus norvegicus [25] = assay: The antihypertensive activity as percentage fall in systolic blood pressure in spontaneously hypertensive rats after a period of 3 hr for a dose of 75 mg/kg po; NS=Not significant; format: functional, organism-based; design: dose 75 mg/kg; details: Artery; how it was run: as §8
Rattus norvegicus [26] = assay: The antihypertensive activity as percentage fall in systolic blood pressure in spontaneously hypertensive rats after a period of 4 hr for a dose of 75 mg/kg po; NS=Not significant; format: functional, organism-based; design: dose 75 mg/kg; details: Artery; how it was run: as §8
Canis familiaris [27] = assay: as §4; format: functional; details: Canis lupus familiaris; how it was run: as §3; remark: listed apart in the source
Canis familiaris [28] = assay: as §1; format: functional; details: Canis lupus familiaris; how it was run: as §3; remark: listed apart in the source
Canis familiaris [29] = assay: Percent inhibition of the pressor responses to 0.75 ug/kg iv norepinephrine in pentobarbital-anesthetized dogs for a dose of 0.1 mg/kg; format: functional; details: Canis lupus familiaris; how it was run: as §3

`Cc1ccc(N(CC2=NCCN2)c2cccc(O)c2)cc1` [PHENTOLAMINE] gave an inhibition in vivo at 10 mg/kg (Canis familiaris [1]) greater than 100%, an inhibition in vivo at 1 mg/kg (Canis familiaris [2]) greater than 100% and an inhibition in vivo at 1 mg/kg (Canis familiaris [3]) greater than 100%. For the same compound, the inhibition in vivo at 1 mg/kg (Canis familiaris [4]) was 86%, the inhibition in vivo at 0.1 mg/kg (Canis familiaris [5]) was 41% and the MAP (Canis familiaris [6]) was -9 mmHg. The inhibition in vivo at 10 mg/kg (Canis familiaris [7]) was greater than 100%, the “Decrease in blood pressure” value (Rattus norvegicus [8]) was 19% and the MAP (Canis familiaris [9]) was -33 mmHg. For the same compound, the inhibition in vivo at 5 mg/kg (Canis familiaris [10]) was greater than 100%, the inhibition in vivo at 10 mg/kg (Canis familiaris [11]) was 100% and the logD [12] was 0.82. The “Decrease in blood pressure” value (Rattus norvegicus [13]) was 30%, the inhibition in vivo at 0.1 mg/kg (Canis familiaris [14]) was 42% and the “Decrease in blood pressure” value (Rattus norvegicus [15]) was 37%. For the same compound, the MAP (Canis familiaris [16]) was -11 mmHg and the “Decrease in blood pressure” value (Rattus norvegicus [17]) was 16%.
In the case of `COc1ccccc1OCC(O)CN1CCC2(CC1)CN(C)C(=O)O2` (stereo not given), the “Decrease in blood pressure” value (Rattus norvegicus [18]) is reported as “inactive”, the “Decrease in blood pressure” value (Rattus norvegicus [8]; 50 mg/kg) is reported as 19% and 7% and the “Decrease in blood pressure” value (Rattus norvegicus [19]) is reported as “inactive”. The logD [12] was 0.96, the “Decrease in blood pressure” value (Rattus norvegicus [15]) was 15% and the “Decrease in blood pressure” value (Rattus norvegicus [17]) was 9%. The “Decrease in blood pressure” value (Rattus norvegicus [20]) was “Not significant” and the “Decrease in blood pressure” value (Rattus norvegicus [21]) was “inactive”.
For `O=C1NC(Cc2ccccc2)C2(CCN(CCc3c[nH]c4ccccc34)CC2)O1` (stereo not given), the logD [22] was 2.68, the “Decrease in blood pressure” value (Rattus norvegicus [23]) was 13% and the “Decrease in blood pressure” value (Rattus norvegicus [24]) was “inactive”. For the same compound, the “Decrease in blood pressure” value (Rattus norvegicus [25]) was “inactive” and the “Decrease in blood pressure” value (Rattus norvegicus [26]) was “inactive”.
With `O=C(NC1CCN(CCc2c[nH]c3ccccc23)CC1)c1ccccc1` [INDORAMIN] the inhibition in vivo at 1 mg/kg (Canis familiaris [2]) was 92%, the inhibition in vivo at 1 mg/kg (Canis familiaris [3]) was 23% and the inhibition in vivo at 1 mg/kg (Canis familiaris [4]) was 83%. The MAP (Canis familiaris [6]) was -5 mmHg, the inhibition in vivo at 0.1 mg/kg (Canis familiaris [27]) was 74% and the “Decrease in blood pressure” value (Rattus norvegicus [8]) was 13%. For the same compound, the MAP (Canis familiaris [9]) was -38 mmHg, the inhibition in vivo at 10 mg/kg (Canis familiaris [11]) was 93% and the logD [12] was 2.13. For the same compound, the inhibition in vivo at 10 mg/kg (Canis familiaris [28]) was greater than 100%, the “Decrease in blood pressure” value (Rattus norvegicus [13]; 50 mg/kg) was 20% and 11% and the inhibition in vivo at 0.1 mg/kg (Canis familiaris [14]) was 65%. For the same compound, the “Decrease in blood pressure” value (Rattus norvegicus [15]) was 33%, the MAP (Canis familiaris [16]) was -28 mmHg and the inhibition in vivo at 0.1 mg/kg (Canis familiaris [29]) was 21%.
